Screens from PubChem.
The entries come from a sample that favours hits as a whole.
MDM2 E3 inh – inhibitors of human Mdm2 E3 ubiquitin ligase; signal enhancement, % at 5 µM; cell-based MDM2 ubiquitination luciferase reporter, 2 h; 0 = plate control, 100 = twice control, blank-subtracted; 210,000 compounds, 0.11% hits;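 active means signal enhancement of 30% or more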;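 further: luminescence tracks abundance of the self-degrading MDM2-luciferase fusion protein; higher signal means inhibition of MDM2 E3 ligase activity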
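system = mammalian cells stably expressing self-ubiquitinating, self-degrading MDM2 E3–luciferase fusion | quantity = 2000 cells per well seeded | incubation = 4 h cell settling then 2 h compound exposure, 37 °C | signal = SteadyLite luminescence, 15 min reagent step | benchmarks = plate control and blank wells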
S1P4 antagonist – antagonists of human S1P4 receptor; O95977; AID 1510; inhibition, % at 4.98 µM; 220,000 compounds, 0.26% hits; S1P4-expressing cells, antagonist mode, reporter read-out; in the data active means inhibition above about 29%;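 further: 0% = wells stimulated with agonist and 100% = vehicle wells without agonist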
Target sequence (O95977 whole entry, looked up): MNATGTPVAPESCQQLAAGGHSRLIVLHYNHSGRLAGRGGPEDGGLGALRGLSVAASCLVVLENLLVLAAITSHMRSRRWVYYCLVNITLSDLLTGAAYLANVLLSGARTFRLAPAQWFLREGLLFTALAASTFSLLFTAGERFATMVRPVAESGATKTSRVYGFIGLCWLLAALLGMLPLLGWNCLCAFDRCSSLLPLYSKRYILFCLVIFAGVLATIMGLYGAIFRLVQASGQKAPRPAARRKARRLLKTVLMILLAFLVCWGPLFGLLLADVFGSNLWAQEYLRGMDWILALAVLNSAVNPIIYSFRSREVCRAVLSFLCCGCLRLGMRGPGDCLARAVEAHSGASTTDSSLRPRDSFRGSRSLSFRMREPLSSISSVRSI
S1P4 ag – agonists of human S1P4 receptor; activation, % at 4.98 µM; 220,000 compounds, 0.35% hits; AID 1509; O95977; S1P4-expressing cell line, agonist reporter assay; in the data active means activation above about 11%;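 further: 0% = DMSO vehicle and 100% = reference agonist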
Lmaj promast – Leishmania major promastigote growth inhibition; inhibition, % at 10 µM; Leishmania major promastigotes, resazurin fluorescence viability; 200,000 compounds, 9% hits; in the data active means inhibition above about 50%;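 further: promastigotes grown with compound for 44 hours at 28 °C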
S1P3 antag – blocks the human S1P3 receptor | Q99500 | CHO S1P3 NFAT-BLA reporter, FRET fluorescence, antagonist mode | inhibition, % at 4.98 µM | 170,000 compounds, 0.27% hits | AID 485;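 active means inhibition above the plate cutoff, the mean inhibition of test wells on that plate plus 3 SD, cut at about 28% in these data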;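 further: cells challenged with S1P at its EC80 of 0.8 µM; blue over green emission ratio from cleaved BLA substrate after 4 h stimulation; 0% = S1P-stimulated wells and 100% = unstimulated DMSO-only wells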
The depositor's hits bear a star; . = not tested or not shown.

SMILES	MDM2 E3 inh	S1P4 antagonist	S1P4 ag	Lmaj promast	S1P3 antag
O=C(Nc1cccc(C(F)(F)F)c1)c1ccccc1NC(=O)C1CCCCC1	6	-12	0	57*	-1
CCCn1c(=N)c(C(=O)NCc2ccc3c(c2)OCO3)cc2c(=O)n3cccc(C)c3nc21	6	-19	2	96*	-10
CCOc1ccc(-c2csc(NC(=O)c3ccc(S(=O)(=O)N4CCc5ccccc5C4)cc3)n2)cc1	14	1	1	5	17
O=[N+]([O-])c1cccc(/C=C/C=N/Nc2nc(N3CCCCC3)nc(N3CCCCC3)n2)c1	-23	-21	-2	33	-15
Cc1ccc(NCCC#N)cc1C	-2	-13	1	50*	-6
O=C(Nc1ccc2c(c1)C(=O)NC2=O)c1ccc(S(=O)(=O)N2CCCC2)cc1	-8	-14	0	-7	-6
CCOc1ccc2nc(NC3=NC(C)(C)C=C(C)N3)nc(C)c2c1	-4	7	1	98*	.
CN1CCN(C(=O)CSc2nc(-c3cccs3)ccc2C#N)CC1	-4	3	0	95*	.
Cc1onc(-c2ccccc2)c1C(=O)N/N=C/c1ccco1	-9	18	0	.	-12
C=CCn1nnnc1-c1cc(Cl)cc(Cl)c1	-27	-13	-1	0	-11
CN1C(=O)C2(c3ccccc31)N(C)CC(c1ccccn1)C21SC(=S)N(Cc2ccco2)C1=O (stereo unspecified)	-4	8	-2	100*	-9
CCOC(=O)c1cnc(-n2nc(C)cc2C)nc1NNc1nc(-c2ccccc2)cc(-c2ccccc2)n1	-9	-21	10	100*	6
CCOc1ccc(S(=O)(=O)N(CC(=O)NC2CCCCC2C)Cc2ccco2)cc1 (stereo unspecified)	0	5	-1	87*	-4
COc1cc(/C=C/C(=O)N2CCCc3ccccc32)cc(OC)c1OC	-3	-7	0	50*	8
O=C1C(c2c(O)[nH]c3ccccc23)=Nc2ccccc21	.	-10	3	.	-4
O=C(NNc1ccc(Cl)cc1)c1c(F)cccc1Cl	-2	8	1	.	8
O=C(/C=C/c1ccc(Cl)cc1Cl)Nc1cccc(S(=O)(=O)NC2=NCCCCC2)c1	-6	3	0	51*	0
CC(Sc1nnc(-c2cccs2)n1-c1ccccc1)C(=O)NCc1ccc2c(c1)OCO2 (stereo unspecified)	-8	-2	-3	91*	.
CCOC(=O)C1CCN(C(=S)Nc2cc(C)ccc2C)CC1	98*	-1	1	-4	-4
Cn1nc(-c2ccc(Cl)cc2)c2cc(C(=O)NCCCN3CCCC3)sc21	-14	-10	-3	100*	-28
COc1cccc(CNC(=O)CCC2CCCN(C(=O)c3ccc(OC)o3)C2)c1 (stereo unspecified)	20	-6	0	-6	-4
CC1CCN(CCCCOc2ccc(Br)cc2)CC1	-6	-3	1	99*	9
c1ccc2c(N3CCOCC3)nc(-c3ccncc3)nc2c1	1	-7	0	92*	.
Brc1cccc(-c2nnc3n2CCCCC3)c1	8	5	0	-3	-10
COc1ccc(C2CC(c3ccccc3)=NN2C(=O)COC(=O)/C=C/c2ccc(O)c(OC)c2)cc1 (stereo unspecified)	-102	-2	1	.	-8
SMILES	MDM2 E3 inh	S1P4 antagonist	S1P4 ag	Lmaj promast	S1P3 antag
COc1cc(Cl)c(C)cc1NC(=O)c1ccc2c(SCC(=O)O)c3c(nc2c1)CCCC3	1	-3	2	0	7
Cc1ccc2cc(CN(Cc3ccc(F)cc3)Cc3nnnn3C3CCCC3)c(=O)[nH]c2c1	-11	4	-1	81*	6
CN(/C=C1/C(=O)CNC1=O)CCO	3	-19	1	-2	-28
O/C(=C\Sc1nnc(Cc2ccccc2)o1)c1ccc(Br)cc1	-34	-15	1	16	81*
CC(NC(=O)COC(=O)c1cc(NS(=O)(=O)c2ccc(Cl)c([N+](=O)[O-])c2)ccc1O)C1CC2CCC1C2 (stereo unspecified)	7	-3	0	-9	-3
Cc1cc(C)cc(OCCCCCNCCO)c1	-13	6	1	52*	.
Cc1cc(C)nc(-n2nc(C)cc2Nc2ccccc2)n1	-6	-8	0	52*	12
CC(C)CCn1c(Br)nc2c1c(=O)n(CC(N)=O)c(=O)n2C	10	-16	0	-1	-3
COc1ccc(-c2cc(=O)oc3cc(OCC(C)=O)ccc23)cc1	5	-13	-1	64*	4
CCOC(=O)c1cc(C(=O)OCC)c2cccc(C)n2c1=O	-5	-1	-1	7	.
CC(=O)Nc1ccc(CN2CCN(c3cccc(C(F)(F)F)c3)CC2)cc1	-2	-2	1	91*	-20
O=C(Nc1ccc(F)cc1F)c1ccc(-n2cccn2)c([N+](=O)[O-])c1	-12	-7	-2	0	-14
CC(=O)OC1c2ccccc2C(=O)N1Cc1ccccc1Cl (stereo unspecified)	-6	1	3	-8	-15
CCc1ccccc1Nc1nc2ccccc2n1CC	-4	4	1	72*	-15
N#Cc1ccc(CSc2nnc(COc3ccccc3)n2-c2ccccc2)cc1	-8	12	-6	12	.
CCn1c(SCC(=O)O)nnc1-c1cccnc1	-3	-4	-1	-1	-1
CN(Cc1ccccc1F)c1ccc(S(=O)(=O)N2CCCC2)cn1	-5	0	1	98*	-4
CCN1CCN(C(=O)c2cc3nc(-c4ccccc4)cc(C(F)(F)F)n3n2)CC1	2	-34	-2	17	4
O=C(COC(=O)/C=C/c1ccc(Cl)cc1)Nc1ccc2c(c1)OCCO2	-8	-6	0	51*	-3
N#CCCN(Cc1cccnc1)C(=S)Nc1ccccc1Cl	-93	-11	1	23	0
CC(C)n1c(/C=C/c2ccccc2)nc2ccccc21	-6	-8	0	50*	-5
CC(C)=CCN1CCN(Cc2cc(C(C)C)n[nH]2)CC1CCO (stereo unspecified)	-5	-8	1	-9	-15
O=C1S/C(=C/c2ccc(N3CCOCC3)o2)C(=O)N1Cc1c(F)cccc1Cl	-19	-2	1	85*	.
O=C(O)c1ccccc1C(=O)Nc1cccc([N+](=O)[O-])c1	-7	-12	2	.	5
c1cnc2ccc(C(c3nnnn3C3CCCC3)N3CCN(c4nc5ccccc5s4)CC3)cc2c1 (stereo unspecified)	-9	13	-1	89*	18
